Laboratory results: ChEMBL document CHEMBL2046437, “In vitro stability and in vivo anti-inflammatory efficacy of synthetic jasmonates” (Bioorg Med Chem, 2012)
Active and inactive are the calls of the source. The calls are words filed in the database; no cut-off is given here.

Tests used:
RAW264.7 [1] = assay: Antiinflammatory activity in LPS-activated mouse RAW264.7 cells assessed as inhibition of nitric oxide production incubated for 24 hrs by ELISA; type: functional, cell-based; settings: RAW264.7, 24 h, in the assay text read “by Griess reagent method” for “by ELISA”
Outline: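 RAW264.7 macrophages (DMEM, 10% FBS, penicillin/streptomycin, 37 °C, 5% CO2) treated with LPS plus compounds for 24 h. Nitrite in supernatant measured by Griess reagent (10 min, room temperature, dark), absorbance 540 nm, quantified against sodium nitrite standard curve. EC50 reported from triplicate experiments, mean ± SD.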

RAW264.7 [2] = assay: Selectivity index, ratio of TC50 for mouse RAW264.7 cells to EC50 for antiinflammatory activity in LPS-activated mouse RAW264.7 cells; type: functional
[3] = Cytotoxicity in mouse RAW264.7 cells after 24 hrs by MTT assay; type: cell-based; settings: read-out: TC50
Outline: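 RAW264.7 cells in DMEM with 10% FBS were treated for 24 h, then incubated with MTT for 4 h. Formazan was dissolved in DMSO for 30 min and absorbance read at 540 nm. TC50 reported as mean ± SD of triplicate experiments.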

Rattus norvegicus [4] = assay: Antiinflammatory activity in Sprague-Dawley rat assessed as inhibition of carrageenan-induced paw edema at 50 mg/kg, ip dosed 30 mins before carrageenan challenge measured before 6 hrs post carrageenan challenge; type: functional, organism-based; parameters: dose 50 mg/kg
Outline: (§1)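 Male Sprague–Dawley rats (140–160 g, 5 weeks old) received a single intraperitoneal dose in 5% cremophor/5% ethanol in PBS, with vehicle as control. 30 min later, 0.1 mL of 1% carrageenan in saline was injected subplantar into the right hind paw, with saline in the left. Paw volume was measured by plethysmometer at 0, 0.5, 1, 2, 4, 6 and 24 h.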

Rattus norvegicus [5] = assay: Antiinflammatory activity in Sprague-Dawley rat assessed as inhibition of carrageenan-induced paw edema at 50 mg/kg, ip dosed 30 mins before carrageenan challenge; type: functional, organism-based; parameters: dose 50 mg/kg; outline: as §1
Rattus norvegicus [6] = assay: Antiinflammatory activity in Sprague-Dawley rat assessed as inhibition of carrageenan-induced paw edema at 50 mg/kg, ip dosed 30 mins before carrageenan challenge measured at 24 hrs post carrageenan challenge; type: functional; outline: as §1
[7] = Stability in presence of porcine liver esterase assessed as esterase-mediated compound hydrolysis by measuring ratio of intact compounds and their corresponding acids in pH 7.4 phosphate buffer at 37 degC at 60 mins post incubation by RP-HPLC; type: ADME; settings: pig, isolated protein, pH 7.4, 1 h
Outline: (§2)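 About 0.5 mg ester was incubated with 50 µL porcine liver esterase stock in 0.01 M phosphate buffer (pH 7.4, 1 mL) plus 10 µL acetone at 37 °C. Intact ester/acid peak-area ratio given as mean ± SD of two experiments.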

[8] = Stability in presence of porcine liver esterase assessed as esterase-mediated compound hydrolysis by measuring ratio of intact compounds and their corresponding acids in pH 7.4 phosphate buffer at 37 degC at 30 mins post incubation by RP-HPLC; type: ADME; settings: pig, isolated protein, pH 7.4, 0.5 h; outline: as §2
Rattus norvegicus [9] = assay: Antiinflammatory activity in Sprague-Dawley rat assessed as inhibition of carrageenan-induced paw edema at 25 mg/kg, ip dosed 30 mins before carrageenan challenge measured before 6 hrs post carrageenan challenge; type: functional, organism-based; parameters: dose 25 mg/kg; outline: as §1
Rattus norvegicus [10] = assay: Antiinflammatory activity in Sprague-Dawley rat assessed as inhibition of carrageenan-induced paw edema at 25 mg/kg, ip dosed 30 mins before carrageenan challenge measured at 24 hrs post carrageenan challenge; type: functional; settings: route intraperitoneal; outline: as §1

| Structure (SMILES) | EC50 (RAW264.7 [1]) | Ratio [7] | Ratio [8] | Ratio (RAW264.7 [2]) | CC50 at 24 h [3] | Activity (Rattus norvegicus [4]) | Activity (Rattus norvegicus [5]) | inhibition (Rattus norvegicus [6]) | Activity (Rattus norvegicus [9]) | inhibition in vivo at 25 mg/kg (Rattus norvegicus [10]) | inhibition in vivo at 50 mg/kg (Rattus norvegicus [6]; route intraperitoneal) |
| --- | --- | --- | --- | --- | --- | --- | --- | --- | --- | --- | --- |
| CC/C=C\C[C@H]1C(=O)C=C[C@H]1CC(=O)OCCOCCOCCOC | 35 µM | 0 | 0.3 | 5 | 163 µM | – | – | – | – | – | – |
| COc1ccc2c(c1)c(CC(=O)O)c(C)n2C(=O)c1ccc(Cl)cc1 [INDOMETHACIN] | – | – | – | – | – | – | – | – | Active | 57.1% | – |
| CC/C=C\C[C@H]1C(=O)C=C[C@H]1CC(=O)OCCCCC | 25 µM | – | 0 | 1 | 37 µM | – | – | – | – | – | – |
| CC/C=C\C[C@H]1C(=O)C=C[C@H]1CC(=O)OCCOC | 27 µM | 0 | 0.1 | 6 | 160 µM | – | – | – | – | – | – |
| CC/C=C\C[C@H]1C(=O)C=C[C@H]1CC(=O)OC1CCCCC1 | 22 µM | 1.1 | 4.1 | 2 | 31 µM | – | – | – | – | – | – |
| CC/C=C\C[C@H]1C(=O)C=C[C@H]1CC(=O)OCCOCCO | 36 µM | 3.1 | 5.9 | 5 | 166 µM | – | – | – | – | – | – |
| CC/C=C\C[C@H]1C(=O)C=C[C@H]1CC(=O)OCCCC | 23 µM | – | 0 | 1 | 31 µM | – | – | – | – | – | – |
| CC/C=C\C[C@H]1C(=O)C=C[C@H]1CC(=O)OCC | 20 µM | – | 0 | 7 | 146 µM | – | – | – | – | – | – |
| CC/C=C\C[C@H]1C(=O)C=C[C@H]1CC(=O)OC(C)CC (stereo not given in full) | 22 µM | 0.1 | 0.4 | 2 | 53 µM | – | – | – | – | – | – |
| CC/C=C\C[C@H]1C(=O)C=C[C@H]1CC(=O)Oc1ccc(O)cc1 | 23 µM | – | 0 | 2 | 49 µM | – | – | – | – | – | – |
| CC/C=C\C[C@H]1C(=O)C=C[C@H]1CC(=O)OCCC | 23 µM | – | 0 | 1 | 35 µM | – | – | – | – | – | – |
| CC/C=C\C[C@H]1C(=O)C=C[C@H]1CC(=O)Oc1ccccc1 | 33 µM | – | 0 | 5 | 158 µM | – | – | – | – | – | – |
| CC/C=C\C[C@H]1C(=O)C=C[C@H]1CC(=O)OCCOCCOC | 33 µM | 0 | 0.3 | 5 | 161 µM | – | – | – | – | – | – |
| CC/C=C\C[C@H]1C(=O)C=C[C@H]1CC(=O)OC(C)COC (stereo not given in full) | 23 µM | 0.2 | 0.5 | 7 | 161 µM | – | – | – | – | – | – |
| CC/C=C\C[C@H]1C(=O)C=C[C@H]1CC(=O)OCCOCCOCCO | 42 µM | 3.5 | 7.6 | 4 | 162 µM | – | – | – | – | – | – |
| CC/C=C\C[C@H]1C(=O)C=C[C@H]1CC(=O)OCCO | 24 µM | 0.7 | 1.7 | 7 | 161 µM | – | – | – | – | – | – |
| CC/C=C\C[C@H]1C(=O)C=C[C@H]1CC(=O)Oc1ccccc1OC | 32 µM | – | 0 | 5 | 161 µM | – | – | – | – | – | – |

Continued by falling EC50 (RAW264.7 [1]), values first:

| EC50 (RAW264.7 [1]) | Ratio [7] | Ratio [8] | Structure (SMILES) | Ratio (RAW264.7 [2]) | CC50 at 24 h [3] | Activity (Rattus norvegicus [4]) | Activity (Rattus norvegicus [5]) | inhibition (Rattus norvegicus [6]) | Activity (Rattus norvegicus [9]) | inhibition in vivo at 25 mg/kg (Rattus norvegicus [10]) | inhibition in vivo at 50 mg/kg (Rattus norvegicus [6]; route intraperitoneal) |
| --- | --- | --- | --- | --- | --- | --- | --- | --- | --- | --- | --- |
| 20 µM | 9.8 | 11.2 | CC/C=C\C[C@H]1C(=O)C=C[C@H]1CC(=O)OC(C)(C)C | 1 | 33 µM | – | – | – | – | – | – |
| 20 µM | 0 | 0.2 | CC/C=C\C[C@H]1C(=O)C=C[C@H]1CC(=O)OCc1ccccc1 | 1 | 31 µM | – | – | – | – | – | – |
| 20 µM | 0.1 | 0.5 | CC/C=C\C[C@H]1C(=O)C=C[C@H]1CC(=O)OC(C)C | 3 | 58 µM | – | – | – | – | – | – |
| 19 µM | 0 | 0.1 | CC/C=C\CC1C(=O)C=CC1CC(=O)OC (stereo not given) | 7 | 140 µM | – | – | – | – | – | – |
| 18 µM | 0.4 | 1.4 | CC/C=C\C[C@H]1C(=O)C=C[C@H]1CC(=O)OC(C)c1ccccc1 (stereo not given in full) | 2 | 31 µM | – | – | – | – | – | – |
| 0.83 µM | – | – | CC/C=C\C[C@H]1C(=O)C(Cl)=C[C@H]1CC(=O)OC(C)(C)C | 13.9 | 11.5 µM | inactive | Active | Active | – | – | – |
| 0.65 µM | – | – | CC/C=C\C[C@H]1C(=O)C(Cl)=C[C@H]1CC(=O)OC1CCCCC1 | 14.9 | 9.69 µM | – | – | – | – | – | – |
| 0.58 µM | – | – | CC/C=C\C[C@H]1C(=O)C(Cl)=C[C@H]1CC(=O)OCCO | 10.8 | 6.25 µM | inactive | Active | – | – | – | 62.4% |
